Experimental data collected from several papers.
Target: cGMP-dependent protein kinase 1 (PRKG1, Homo sapiens, UniProt Q13976)
One construct used (Q13976 1-671): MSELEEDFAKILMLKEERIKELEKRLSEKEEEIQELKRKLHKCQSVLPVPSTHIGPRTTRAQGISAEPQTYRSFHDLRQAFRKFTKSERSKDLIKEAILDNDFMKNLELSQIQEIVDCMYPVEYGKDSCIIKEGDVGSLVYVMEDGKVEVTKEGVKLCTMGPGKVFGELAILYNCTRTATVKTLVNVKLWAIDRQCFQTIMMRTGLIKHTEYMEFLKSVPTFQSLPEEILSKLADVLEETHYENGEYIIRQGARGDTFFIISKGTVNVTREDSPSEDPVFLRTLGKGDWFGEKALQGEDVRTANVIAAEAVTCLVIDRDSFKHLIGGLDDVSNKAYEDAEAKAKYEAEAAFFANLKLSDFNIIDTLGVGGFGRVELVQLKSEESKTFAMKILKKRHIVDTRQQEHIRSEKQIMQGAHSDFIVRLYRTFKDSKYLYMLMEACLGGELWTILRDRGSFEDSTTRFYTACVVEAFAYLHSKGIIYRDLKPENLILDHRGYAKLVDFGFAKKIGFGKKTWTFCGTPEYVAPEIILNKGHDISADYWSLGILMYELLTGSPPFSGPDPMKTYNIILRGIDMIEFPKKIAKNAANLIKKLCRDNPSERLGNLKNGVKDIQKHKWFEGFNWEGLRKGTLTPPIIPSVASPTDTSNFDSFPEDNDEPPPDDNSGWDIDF

`C#Cc1n[nH]c2c(-c3cn([C@@H](C)c4ccccn4)c(=O)[nH]c3=O)cc(F)cc12` has an inhibition of 0.5% (enzyme activity; inhibitor; 0.1 µM).
The remaining binding of `Cn1cncc1[C@](O)(COc1ccc(C#N)cc1-c1ccc(OC(F)(F)F)cc1)c1ccc(C#N)cc1` is reported as 91% (cell-free assay; competition with immobilised ligand; 1 µM).
`COc1ncccc1-c1cnn2ccc(N3CCN(C(=O)OC(C)C)CC3)nc12` has a remaining binding of 100% (binding; competition with immobilised ligand; 1 µM).
For `Cc1nn(C)cc1-c1nc2c(N3CCN(Cc4ccc(Cl)cc4)CC3)c(Cl)cnc2[nH]1`, the remaining binding was 100% (binding; competition with immobilised ligand; 1 µM).
With `CN1CCC(c2cc(-c3ccncc3)c(-c3ccc(F)cc3)[nH]2)CC1` the inhibition was 9% (enzyme activity; inhibitor; 10 µM).
For `Cn1cc(-c2cccc(N3CCc4c(sc5c4CC(C)(C)C5)C3=O)c2CO)cc(Nc2ccncn2)c1=O`, the inhibition was 4% (enzyme activity; inhibitor; 1 µM).
The inhibition of `C#Cc1n[nH]c2c(-c3cn([C@@H](C)c4ccccc4)c(=O)[nH]c3=O)cc(F)cc12` is reported as 5.1% (enzyme activity; inhibitor; 0.1 µM).
With `Cn1cc(-c2cc(F)cc(N3CCn4c(cc5c4CCCC5)C3=O)c2CO)cc(Nc2ccc(N3CCN(C4COC4)CC3)cn2)c1=O` the inhibition was 8% (enzyme activity; inhibitor; 0.1 µM).
The remaining binding of `Nc1ncc(-c2nc(N3CCOCC3)nc(N3CCOCC3)n2)c(C(F)F)n1` is reported as 79% (binding; competition with immobilised ligand; 10 µM).
The inhibition of `COc1cc(Nc2ncc(F)c(Nc3ccc4c(n3)NC(=O)C(C)(C)O4)n2)cc(OC)c1OC` is reported as 0% (binding; 10 µM).
For `N#CC1(c2ccccn2)CCN(Cc2cc(C(=O)O)c(=O)n3ccccc23)CC1`, the remaining binding was 98% (cell-free assay; competition with immobilised ligand; 1 µM).
